Measurements as given in ChEMBL document CHEMBL4024770, “Augmentation of Anticancer Drug Efficacy in Murine Hepatocellular Carcinoma Cells by a Peripherally Acting Competitive N-Methyl-d-aspartate (NMDA) Receptor Antagonist” (J Med Chem, 2017).

Legend:
Brain [1] = assay: Drug uptake in mouse brain at 10 mg/kg, ip administered as bolus dose measured at 60 mins by LC-MS/MS analysis; assay type: ADME, organism-based; settings: in vivo, 1 h
Method in brief: (§1)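 Adult male mice (25 ± 5 g) given a single 10 mg/kg i.p. bolus, prepared as a 5.0 mM solution in 0.9% NaCl. Animals were decapitated at five time points between 10 and 240 min. Plasma was precipitated with acetonitrile containing internal standard. Brain and liver were homogenized in water (1:3) and precipitated the same way. Analysis by LC-MS/MS, with AUC0–240, Cmax, tmax, t½β and liver/plasma ratio derived from the concentration-time data.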

Brain [2] = assay: AUC (0 to 240 mins) in mouse brain at 10 mg/kg, ip administered as bolus dose by LC-MS/MS analysis; assay type: ADME, organism-based; set-up: dose 10 mg/kg, time < 4 hr, route intraperitoneal; settings: in vivo, 4 h; method in brief: as §1
Mus musculus [3] = species on record: Mus musculus; assay: Antagonist activity at NMDA receptor in Nras driven p53 deficient mouse HCC cell membranes assessed as PGE2 levels at 100 uM after 24 hrs by LC-MS/MS method relative to control; set-up: scale not given: the % may be the effect or the level left
Method in brief: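 Nras-driven p53−/− mouse HCC cells in DMEM/10% FBS were incubated 24 h with or without 100 μM compound. This was done without LPS and with LPS (2.5 μg/mL) in the growth medium. Cells were washed with ice-cold HBSS and lysed in acetonitrile on ice. PGE2 in the lysates was quantified by LC-MS/MS and expressed as % of control. Mean ± SEM, n=3; one-way ANOVA/Tukey.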

[4] = Liver to plasma partition coefficient in mouse at 10 mg/kg, ip administered as bolus dose by LC-MS/MS analysis; assay type: ADME, organism-based; settings: other tissue; method in brief: as §1
[5] = target: Glutamate receptor ionotropic, kainate 2 (Rattus norvegicus, UniProt P42260); assay: Displacement of [3H]-KA from recombinant homomeric rat GluK2 (V,C,R)a receptor expressed in baculovirus infected Sf9 insect cell membranes by scintillation counting method
Mus musculus [6] = species on record: Mus musculus; assay: Antagonist activity at NMDA receptor in Nras driven p53 deficient mouse HCC cell membranes assessed as LPS-stimulated PGE2 levels at 10 uM after 24 hrs by LC-MS/MS method (reference value: 162 +/- 7%); set-up: scale not given: the % may be the effect or the level left
Method in brief: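 Mouse Nras-driven p53−/− HCC cells in DMEM with 2 mM L-glutamine, 10% heat-inactivated FBS and penicillin/streptomycin. Cells incubated 24 h with or without antagonist, either without LPS or with 2.5 μg/mL LPS in the growth medium. Cells washed three times with ice-cold HBSS and lysed in acetonitrile on ice. PGE₂ in lysates measured by LC-MS/MS (LLOQ 1 nM) and expressed as % of control; n=3.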

[7] = target: Glutamate NMDA receptor; Grin1/Grin2b (Rattus norvegicus, UniProt P35439+Q00960); assay: Antagonist activity at recombinant rat GluN1a/GluN2B expressed in Xenopus laevis oocytes assessed as inhibition of glycine/glutamate-mediated current responses by two-electrode voltage clamp method; assay type: cell-based
Method in brief: (§2)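 Xenopus oocytes were injected with rat GluN1 and GluN2A–D cRNA (1:2) and recorded 2–6 days later by TEVC at room temperature, −40 mV, in Ba2+-containing recording solution, pH 7.4. Currents were evoked by 100 μM glycine plus glutamate at 2–3× EC50: 10 μM for GluN2A, 3 μM for GluN2B and GluN2C, 1 μM for GluN2D. IC50 from Hill fits per oocyte; Ki estimated.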

Mus musculus [8] = species on record: Mus musculus; assay: Antagonist activity at NMDA receptor in Nras driven p53 deficient mouse HCC cell membranes assessed as Abcg2 protein expression levels at 10 uM by […] analysis relative to control; set-up: scale not given: the % may be the effect or the level left
Method in brief: (§3)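 Mouse Nras-driven p53−/− HCC cells in DMEM with 10% FBS, exposed 48 h with or without 10 μM antagonist, washed, pelleted and snap-frozen. Crude membrane fraction isolated. 50 μg protein reduced, alkylated, precipitated, then Lys-C digested (3 h, rt) and trypsin digested (1:100, 37°C, 16 h). One unique peptide per transporter quantified by multiplexed SRM/MRM LC-MS/MS against stable isotope-labelled standards. Unpaired two-tailed t-test versus control, n=4.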

Mus musculus [9] = species on record: Mus musculus; assay: Antagonist activity at NMDA receptor in Nras driven p53 deficient mouse HCC cell membranes assessed as Abcb1 protein expression levels at 10 uM by […] analysis relative to control; set-up: scale not given: the % may be the effect or the level left; method in brief: as §3
Mus musculus [10] = species on record: Mus musculus; assay: Antagonist activity at NMDA receptor in Nras driven p53 deficient mouse HCC cell membranes assessed as Abcc4 protein expression levels at 10 uM by […] analysis relative to control; set-up: scale not given: the % may be the effect or the level left; method in brief: as §3
Liver [11] = assay: AUC (0 to 240 mins) in mouse liver at 10 mg/kg, ip administered as bolus dose by LC-MS/MS analysis; assay type: ADME, organism-based; set-up: dose 10 mg/kg, time < 4 hr, route intraperitoneal; settings: in vivo, 4 h; method in brief: as §1
Mus musculus [12] = species on record: Mus musculus; assay: Antagonist activity at NMDA receptor in Nras driven p53 deficient mouse HCC cell membranes assessed as potentiation of 2.5 uM sorafenib-mediated antiproliferative activity by measuring cell viability at 100 uM after 72 hrs by resazurin assay (reference value: […] +/- […]%)
Mus musculus [13] = species on record: Mus musculus; assay: Antagonist activity at NMDA receptor in Nras driven p53 deficient mouse HCC cell membranes assessed as potentiation of 10 uM sorafenib-mediated antiproliferative activity by measuring cell viability at 100 uM after 72 hrs by resazurin assay (reference value: […] +/- […]%)
Mus musculus [14] = species on record: Mus musculus; assay: Antagonist activity at NMDA receptor in Nras driven p53 deficient mouse HCC cell membranes assessed as decrease in Slc2a1 protein expression levels by measuring [14C]-D-glucose accumulation at 10 uM preincubated for 24 hrs followed by compound wash out and addition of [14C]-D-glucose measured after 5 mins by scintillation counting method relative to control; set-up: scale not given: the % may be the effect or the level left
Method in brief: (§4)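 Nras p53−/− HCC cells (1 × 10⁵/well) were pretreated 24 h with or without 10 μM. They were then washed 3× in warm HBSS (choline chloride, pH 7.4) and incubated at 37 °C with probe in HBSS. Incubation was 30 min for [3H]-digoxin, 20 μM fluorescein or 10 μM sorafenib, and 5 min for [14C]-L-leucine or [14C]-D-glucose. Cells were washed ice-cold and lysed in 0.1 M NaOH. Read-out was scintillation, fluorescence or LC-MS/MS, normalized to protein.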

Mus musculus [15] = species on record: Mus musculus; assay: Antagonist activity at NMDA receptor in Nras driven p53 deficient mouse HCC cell membranes assessed as decrease in Abcc1 to 5 protein expression levels by measuring fluorescein accumulation at 10 uM preincubated for 24 hrs followed by compound wash out and addition of fluorescein measured after 30 mins by fluorescence assay relative to control; set-up: scale not given: the % may be the effect or the level left; method in brief: as §4
[16] = target: Glutamate NMDA receptor; Grin1/Grin2c (Rattus norvegicus, UniProt P35439+Q00961); assay: Antagonist activity at recombinant rat GluN1a/GluN2C expressed in Xenopus laevis oocytes assessed as inhibition of glycine/glutamate-mediated current responses by two-electrode voltage clamp method; assay type: cell-based; method in brief: as §2
Liver [17] = assay: Tmax in mouse liver at 10 mg/kg, ip administered as bolus dose by LC-MS/MS analysis; assay type: ADME, organism-based; settings: in vivo; method in brief: as §1
[18] = target: Glutamate receptor ionotropic, kainate 1 (Rattus norvegicus, UniProt P22756); assay: Displacement of [3H]-SYM2081 from recombinant homomeric rat GluK1 (Q)1b receptor expressed in baculovirus infected Sf9 insect cell membranes by scintillation counting method
Brain [19] = assay: Drug uptake in mouse brain at 100 uM administered via perfusion; settings: in vivo, other
Plasma = assay: Cmax in mouse plasma at 10 mg/kg, ip administered as bolus dose by LC-MS/MS analysis; assay type: ADME, organism-based; set-up: dose 10 mg/kg, route intraperitoneal; settings: in vivo; method in brief: as §1

Chain of Glutamate NMDA receptor; Grin1/Grin2b (Q00960 whole entry, other chains not shown): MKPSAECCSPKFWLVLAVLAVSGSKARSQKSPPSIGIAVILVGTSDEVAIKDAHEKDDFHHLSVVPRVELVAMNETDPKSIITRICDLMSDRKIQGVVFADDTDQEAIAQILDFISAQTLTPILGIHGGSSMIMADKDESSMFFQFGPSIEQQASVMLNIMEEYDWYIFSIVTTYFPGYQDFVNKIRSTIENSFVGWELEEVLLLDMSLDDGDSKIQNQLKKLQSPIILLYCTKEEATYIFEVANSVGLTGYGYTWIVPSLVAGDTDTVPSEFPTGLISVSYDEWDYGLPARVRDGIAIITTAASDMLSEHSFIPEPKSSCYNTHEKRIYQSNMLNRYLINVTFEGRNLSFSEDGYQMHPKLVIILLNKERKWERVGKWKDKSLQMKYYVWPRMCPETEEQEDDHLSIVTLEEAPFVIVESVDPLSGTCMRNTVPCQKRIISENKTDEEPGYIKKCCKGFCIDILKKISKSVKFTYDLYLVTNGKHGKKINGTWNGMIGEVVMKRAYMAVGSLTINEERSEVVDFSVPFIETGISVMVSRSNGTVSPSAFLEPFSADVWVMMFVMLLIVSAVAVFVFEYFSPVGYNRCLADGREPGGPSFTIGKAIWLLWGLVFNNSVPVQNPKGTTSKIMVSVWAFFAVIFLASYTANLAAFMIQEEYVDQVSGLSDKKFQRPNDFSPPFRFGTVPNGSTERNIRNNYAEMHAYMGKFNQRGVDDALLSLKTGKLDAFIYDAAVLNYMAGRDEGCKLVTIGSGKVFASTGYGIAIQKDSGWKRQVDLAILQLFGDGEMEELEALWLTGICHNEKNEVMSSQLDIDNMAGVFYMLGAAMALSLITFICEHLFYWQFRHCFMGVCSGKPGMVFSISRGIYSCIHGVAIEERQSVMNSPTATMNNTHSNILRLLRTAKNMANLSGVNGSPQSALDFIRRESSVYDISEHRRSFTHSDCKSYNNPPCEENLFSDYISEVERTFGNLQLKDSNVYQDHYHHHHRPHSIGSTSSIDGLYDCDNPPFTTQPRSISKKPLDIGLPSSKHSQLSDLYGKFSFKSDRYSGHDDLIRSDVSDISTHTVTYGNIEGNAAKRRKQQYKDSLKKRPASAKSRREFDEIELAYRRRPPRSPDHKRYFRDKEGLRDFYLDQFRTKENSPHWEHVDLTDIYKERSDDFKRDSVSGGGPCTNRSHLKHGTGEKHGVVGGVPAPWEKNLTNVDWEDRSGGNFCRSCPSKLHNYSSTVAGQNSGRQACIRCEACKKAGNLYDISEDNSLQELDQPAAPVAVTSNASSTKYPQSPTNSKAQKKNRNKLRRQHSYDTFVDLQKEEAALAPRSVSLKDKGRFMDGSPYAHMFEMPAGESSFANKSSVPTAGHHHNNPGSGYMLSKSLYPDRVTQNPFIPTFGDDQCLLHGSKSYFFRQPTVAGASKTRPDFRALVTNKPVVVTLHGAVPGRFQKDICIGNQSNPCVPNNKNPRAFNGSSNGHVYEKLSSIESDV
Chain of Glutamate NMDA receptor; Grin1/Grin2c (Q00961 whole entry, other chains not shown): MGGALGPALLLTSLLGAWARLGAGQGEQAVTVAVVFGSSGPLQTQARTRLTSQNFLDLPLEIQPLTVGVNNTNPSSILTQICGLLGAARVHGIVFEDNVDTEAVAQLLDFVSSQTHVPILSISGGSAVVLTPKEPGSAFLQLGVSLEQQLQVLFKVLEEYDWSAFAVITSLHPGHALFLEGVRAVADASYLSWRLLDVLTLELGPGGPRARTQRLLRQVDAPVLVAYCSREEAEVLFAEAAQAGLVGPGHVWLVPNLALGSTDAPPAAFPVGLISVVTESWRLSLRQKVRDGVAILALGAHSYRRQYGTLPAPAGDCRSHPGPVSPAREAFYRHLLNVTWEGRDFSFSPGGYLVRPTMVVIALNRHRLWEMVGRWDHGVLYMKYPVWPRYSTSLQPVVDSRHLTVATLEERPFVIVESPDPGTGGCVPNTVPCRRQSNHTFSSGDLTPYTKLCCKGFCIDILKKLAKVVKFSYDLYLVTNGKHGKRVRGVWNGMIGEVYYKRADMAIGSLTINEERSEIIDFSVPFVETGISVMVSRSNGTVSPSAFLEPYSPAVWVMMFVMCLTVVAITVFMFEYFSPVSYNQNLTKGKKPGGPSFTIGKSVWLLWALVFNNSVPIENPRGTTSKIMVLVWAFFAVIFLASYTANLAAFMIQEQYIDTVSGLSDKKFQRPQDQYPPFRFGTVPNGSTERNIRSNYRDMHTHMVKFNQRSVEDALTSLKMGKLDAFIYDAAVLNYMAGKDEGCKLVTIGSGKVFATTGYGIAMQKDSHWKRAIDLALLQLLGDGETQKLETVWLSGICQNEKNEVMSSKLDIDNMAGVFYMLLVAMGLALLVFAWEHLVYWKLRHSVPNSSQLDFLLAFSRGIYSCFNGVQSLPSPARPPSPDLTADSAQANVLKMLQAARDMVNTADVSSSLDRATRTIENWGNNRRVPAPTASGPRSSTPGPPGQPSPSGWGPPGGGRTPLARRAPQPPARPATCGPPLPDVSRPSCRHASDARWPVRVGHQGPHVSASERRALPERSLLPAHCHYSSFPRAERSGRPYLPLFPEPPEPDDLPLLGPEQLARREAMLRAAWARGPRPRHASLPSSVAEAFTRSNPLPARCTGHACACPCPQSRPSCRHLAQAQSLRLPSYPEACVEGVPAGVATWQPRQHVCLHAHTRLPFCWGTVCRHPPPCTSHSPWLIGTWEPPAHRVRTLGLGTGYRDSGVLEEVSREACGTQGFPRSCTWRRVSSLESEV
Chain of Glutamate receptor ionotropic, kainate 1 (P22756 whole entry, the tested form may be a part): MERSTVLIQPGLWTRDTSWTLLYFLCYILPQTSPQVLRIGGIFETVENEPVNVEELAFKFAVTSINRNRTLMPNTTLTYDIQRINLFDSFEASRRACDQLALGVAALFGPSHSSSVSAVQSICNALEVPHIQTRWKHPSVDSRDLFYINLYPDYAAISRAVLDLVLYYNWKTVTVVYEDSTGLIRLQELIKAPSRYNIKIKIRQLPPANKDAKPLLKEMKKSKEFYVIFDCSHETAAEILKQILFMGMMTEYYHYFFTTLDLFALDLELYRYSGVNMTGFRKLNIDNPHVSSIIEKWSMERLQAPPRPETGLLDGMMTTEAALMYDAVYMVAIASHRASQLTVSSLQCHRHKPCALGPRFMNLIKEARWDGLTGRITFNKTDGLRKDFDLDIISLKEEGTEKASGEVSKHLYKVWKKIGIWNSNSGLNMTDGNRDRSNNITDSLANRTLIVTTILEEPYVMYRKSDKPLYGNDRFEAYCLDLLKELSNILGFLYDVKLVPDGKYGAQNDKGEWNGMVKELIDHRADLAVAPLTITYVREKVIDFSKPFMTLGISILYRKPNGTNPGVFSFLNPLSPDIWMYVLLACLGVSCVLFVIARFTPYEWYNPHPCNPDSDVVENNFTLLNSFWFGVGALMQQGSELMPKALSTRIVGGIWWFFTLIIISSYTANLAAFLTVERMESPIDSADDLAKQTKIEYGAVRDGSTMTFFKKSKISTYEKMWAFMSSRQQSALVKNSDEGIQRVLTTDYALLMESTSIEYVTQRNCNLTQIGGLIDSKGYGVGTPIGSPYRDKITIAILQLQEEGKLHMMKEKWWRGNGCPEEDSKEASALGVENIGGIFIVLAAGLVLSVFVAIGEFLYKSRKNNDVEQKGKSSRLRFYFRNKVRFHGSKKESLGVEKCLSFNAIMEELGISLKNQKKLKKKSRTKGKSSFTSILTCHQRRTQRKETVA
Chain of Glutamate receptor ionotropic, kainate 2 (P42260 whole entry): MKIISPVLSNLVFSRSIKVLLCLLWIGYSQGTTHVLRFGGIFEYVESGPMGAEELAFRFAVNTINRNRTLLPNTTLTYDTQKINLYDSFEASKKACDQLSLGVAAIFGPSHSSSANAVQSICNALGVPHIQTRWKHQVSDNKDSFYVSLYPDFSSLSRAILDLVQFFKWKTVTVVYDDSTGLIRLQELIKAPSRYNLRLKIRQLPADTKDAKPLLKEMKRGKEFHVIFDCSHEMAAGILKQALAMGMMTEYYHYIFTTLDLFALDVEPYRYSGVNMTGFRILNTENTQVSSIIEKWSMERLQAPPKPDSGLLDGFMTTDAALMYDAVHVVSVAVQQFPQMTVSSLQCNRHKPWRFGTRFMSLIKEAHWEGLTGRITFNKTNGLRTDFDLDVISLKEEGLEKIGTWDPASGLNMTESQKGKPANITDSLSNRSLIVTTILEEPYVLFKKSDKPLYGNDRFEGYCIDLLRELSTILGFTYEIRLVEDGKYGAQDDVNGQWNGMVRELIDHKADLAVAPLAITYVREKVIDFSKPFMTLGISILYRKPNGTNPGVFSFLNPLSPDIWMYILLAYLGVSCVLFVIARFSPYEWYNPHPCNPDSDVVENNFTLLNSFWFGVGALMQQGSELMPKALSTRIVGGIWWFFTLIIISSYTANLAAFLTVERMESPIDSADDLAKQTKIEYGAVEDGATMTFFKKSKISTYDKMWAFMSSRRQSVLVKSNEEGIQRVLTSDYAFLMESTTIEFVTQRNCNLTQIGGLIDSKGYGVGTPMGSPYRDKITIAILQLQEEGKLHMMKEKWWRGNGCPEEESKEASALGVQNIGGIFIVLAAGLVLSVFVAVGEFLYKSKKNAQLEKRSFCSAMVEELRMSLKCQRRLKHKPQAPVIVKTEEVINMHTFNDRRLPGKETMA

Drug uptake (Brain [1]): 0.1 nmol/g
AUC (Brain [2]): 13 nmol·min/g
Activity (Mus musculus [3]): 48%
Kp [4]: 0.19
Ki [5]: > 100 µM
Activity (Mus musculus [6]): 127%
IC50 [7]: 29 µM
Ki [7]: 10 µM
Activity (Mus musculus [8]): 34%
Activity (Mus musculus [9]): 39%
Activity (Mus musculus [10]): 14%
AUC (Liver [11]): 575 nmol·min/g
Activity (Mus musculus [14]): 84%
Activity (Mus musculus [15]): 201%
IC50 [16]: 110 µM
Ki [16]: 24 µM
Tmax (Liver [17]): 30 min
Ki [18]: 154 µM
Drug uptake (Brain [19]): 5 pmol/g
Cmax (Plasma): 43.4 nmol/g
Structure (SMILES): Cl.O=C(O)c1cc([C@H]2CCN[C@@H]2C(=O)O)ccc1Cl
Activity (Mus musculus [12]): 30%
Activity (Mus musculus [13]): 24%
